From ChEMBL document CHEMBL2434823, “Design, synthesis and biological activities of some 7-aminocephalosporanic acid derivatives” (Eur J Med Chem, 2013) come the findings set out here.

The inhibition is the percentage by which the read-out fell short of the control. As a reminder, the IC50 is the concentration needed to halve the response being measured.

Calls of active or inactive are those of the source. The rule behind the calls is not given here.

One experiment deals with Escherichia coli. The experiment can be described thus: Antimicrobial activity against Escherichia coli ATCC 25922 at 10 ug. In kind it is functional. Particulars: read-out: IZ. In a few lines:
(§1)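 Compounds were dissolved in […] as 20.000 µg/mL stocks. Ampicillin (10 µg) was the reference antibacterial, and DMSO diluted 1:10 was the solvent control.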

Experiment [1] relates to Bacillus cereus. The experiment can be described thus: Antimicrobial activity against Bacillus cereus 702 Roma at 10 ug. The experiment is classed as functional. Particulars: read-out: IZ.
Experiment [2] relates to Pseudomonas aeruginosa. In words: Antimicrobial activity against Pseudomonas aeruginosa ATCC 43288 at 10 ug. The experiment is classed as functional. Particulars: read-out: IZ.
Experiment [3] relates to Yersinia pseudotuberculosis. In words: Antimicrobial activity against Yersinia pseudotuberculosis ATCC 911 at 10 ug. Particulars: read-out: IZ. In kind it is functional. In a few lines:
as §1

Experiment [4] deals with Enterococcus faecalis. In words: Antimicrobial activity against Enterococcus faecalis ATCC 29212 at 10 ug. The following applies: read-out: IZ. In kind it is functional.
For experiment [5], the system named is Staphylococcus aureus. In words: Antimicrobial activity against Staphylococcus aureus ATCC 25923 at 10 ug. In kind it is functional. Particulars: read-out: IZ.
For experiment [6], the system named is Yersinia pseudotuberculosis. In words: Antimicrobial activity against Yersinia pseudotuberculosis ATCC 911. The experiment is classed as functional. In a few lines:
as §1

Experiment [7] relates to Mycolicibacterium smegmatis. In words: Antimicrobial activity against Mycobacterium smegmatis ATCC 607. In kind it is functional.
The test system of experiment [8] is Saccharomyces cerevisiae. The experiment can be described thus: Antimicrobial activity against Saccharomyces cerevisiae RSKK 251. The experiment is classed as functional.
For experiment [9], the system named is Pseudomonas aeruginosa. The experiment can be described thus: Antimicrobial activity against Pseudomonas aeruginosa ATCC 43288. In kind it is functional. In outline: (§2)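 Compound stocks were 20.000 µg/mL in hexane. DMSO diluted 1:10 served as the solvent control, and ampicillin was the reference drug.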
Experiment [10] relates to Staphylococcus aureus. In words: Antimicrobial activity against Staphylococcus aureus ATCC 25923. The experiment is classed as functional. In a few lines:
as §2

Experiment [11] has as its system Bacillus cereus. The experiment can be described thus: Inhibition of Bacillus cereus metallo beta-lactamase assessed as nitrocefin substrate hydrolysis at 1 mM after 20 mins. In outline:
(§3)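 Commercial B. cereus metallo-β-lactamase (1.5 µM solution) was combined with nitrocefin (150 µM solution) and compound in 25 mM PIPES pH 7.0 containing 100 µM ZnSO4. A486 was read continuously for 20 min at 37 °C. Residual activity was taken relative to the no-inhibitor control, in triplicate. Screening used 1 mM final; IC50 came from a concentration series. HgCl2 was the positive control.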

Experiment [12] deals with Bacillus cereus. In words: Antimicrobial activity against Bacillus cereus 702 Roma. The experiment is classed as functional. In a few lines:
as §2

For experiment [13], the system named is Enterococcus faecalis. In words: Antimicrobial activity against Enterococcus faecalis ATCC 29212. In kind it is functional. In outline: as §2
The nature of experiment [14]: Inhibition of Bacillus cereus metallo beta-lactamase assessed as nitrocefin substrate hydrolysis after 20 mins. In outline:
as §3

The subject of experiment [15] is Candida albicans. The experiment can be described thus: Antimicrobial activity against Candida albicans ATCC 60193. The experiment is classed as functional.
In experiment [16] the target is Urease (Canavalia ensiformis) (UniProt P07374). The experiment can be described thus: Inhibition of jack bean urease using urea as substrate assessed as ammonia production at 250 ug/ml after 15 mins relative to control. In a few lines: (§4)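 Jack bean urease in pH 8.2 buffer (100 mM urea, 0.01 M K2HPO4, 1 mM EDTA, 0.01 M LiCl) was incubated with compound for 15 min at room temperature. Ammonia was measured by the indophenol method (phenol/nitroprusside, then NaOH/NaOCl) at A625 after 20 min. Inhibition % = 100 − (OD test/OD control)×100. […] Thiourea was the standard.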

For a further experiment, the target named is Urease (Canavalia ensiformis, UniProt P07374). The experiment can be described thus: Inhibition of jack bean urease using urea as substrate assessed as ammonia production after 15 mins. In a few lines: as §4
Experiment [17] addresses Urease (Canavalia ensiformis) (UniProt P07374). In words: Inhibition of jack bean urease using urea as substrate assessed as ammonia production at 100 ug/ml after 15 mins relative to control.
Experiment [18] relates to Saccharomyces cerevisiae. The experiment can be described thus: Antimicrobial activity against Saccharomyces cerevisiae RSKK 251 at 5 ug. In kind it is functional. The following applies: read-out: IZ. In outline: (§5)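 Compounds were dissolved in […] as 20.000 µg/mL stocks. Fluconazole (5 µg) was the reference antifungal, and DMSO diluted 1:10 was the solvent control.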

For experiment [19], the system named is Candida albicans. In words: Antimicrobial activity against Candida albicans ATCC 60193 at 5 ug. The experiment is classed as functional. The following applies: read-out: IZ. In outline: as §5

Chain of Urease (Canavalia ensiformis) (P07374 whole entry, looked up): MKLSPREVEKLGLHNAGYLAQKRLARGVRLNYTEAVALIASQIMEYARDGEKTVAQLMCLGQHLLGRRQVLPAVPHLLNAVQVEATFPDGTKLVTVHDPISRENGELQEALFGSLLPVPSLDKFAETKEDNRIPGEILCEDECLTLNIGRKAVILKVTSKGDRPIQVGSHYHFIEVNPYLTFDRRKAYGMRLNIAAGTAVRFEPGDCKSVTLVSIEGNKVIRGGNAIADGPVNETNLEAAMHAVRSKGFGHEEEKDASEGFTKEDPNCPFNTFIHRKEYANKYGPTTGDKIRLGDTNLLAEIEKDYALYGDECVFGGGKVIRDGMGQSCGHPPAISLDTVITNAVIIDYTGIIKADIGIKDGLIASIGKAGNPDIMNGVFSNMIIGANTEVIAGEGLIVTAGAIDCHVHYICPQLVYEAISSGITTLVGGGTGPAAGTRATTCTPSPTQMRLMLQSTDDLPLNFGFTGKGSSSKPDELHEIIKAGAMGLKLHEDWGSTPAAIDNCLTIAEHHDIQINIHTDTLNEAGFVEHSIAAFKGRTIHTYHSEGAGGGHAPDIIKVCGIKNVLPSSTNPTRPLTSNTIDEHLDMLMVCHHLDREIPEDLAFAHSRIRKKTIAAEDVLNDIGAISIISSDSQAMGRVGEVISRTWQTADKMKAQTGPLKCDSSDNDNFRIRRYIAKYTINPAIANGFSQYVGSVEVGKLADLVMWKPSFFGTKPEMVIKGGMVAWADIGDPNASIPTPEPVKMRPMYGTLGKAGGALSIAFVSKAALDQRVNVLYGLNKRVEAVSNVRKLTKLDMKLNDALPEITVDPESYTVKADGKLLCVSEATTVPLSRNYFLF
Chain of Urease (P07374 whole entry): as the sequence (P07374 whole entry, looked up) above

Take `CC1(C)S[C@@H]2[C@H](NC(=O)[C@H](N)c3ccccc3)C(=O)N2[C@H]1C(=O)O` [AMPICILLIN]: the zone of inhibition at 10 µg/disc in the experiment with Escherichia coli turned out to be 10 mm; in the experiment on Bacillus cereus [1], 15 mm; with Pseudomonas aeruginosa [2], 18 mm; in [3] it was 18 mm; in the experiment with Enterococcus faecalis [4], 10 mm; in the experiment on Staphylococcus aureus [5], 35 mm.
On to `CC(=O)OCC1=C(C(=O)O)N2C(=O)[C@@H](NC(=O)CN3CCN(c4ccc([N+](=O)[O-])cc4F)CC3)[C@H]2SC1`, for which the “inhibition zone (IZ)” value in experiment [6] stood at 6 mm; in [7], 22 mm; in the experiment with Saccharomyces cerevisiae [8] it was 30 mm; in the experiment on Staphylococcus aureus [10] it was 18 mm; in the experiment with Bacillus cereus [12], 10 mm; in the experiment on Enterococcus faecalis [13], 8 mm. Besides, in the experiment on Candida albicans [15], the “inhibition zone (IZ)” value is given as 15 mm. Also, the “inhibition zone (IZ)” value with Pseudomonas aeruginosa [9] is “inactive”. In the experiment with Bacillus cereus [11], the inhibition was 24%. Also, the IC50 in experiment [14] came out at 1170 µM.
For the compound `CC(=O)OCC1=C(C(=O)O)N2C(=O)[C@@H](NS(=O)(=O)c3ccc(/N=c4/sc(-c5ccc(Cl)cc5)cn4Cc4ccccc4)cc3)[C@H]2SC1`, the “inhibition zone (IZ)” value is listed as 8 mm in experiment [6]; 8 mm with Pseudomonas aeruginosa [9]; 22 mm in the experiment on Staphylococcus aureus [10]; 8 mm in the experiment on Enterococcus faecalis [13]; 10 mm with Candida albicans [15]. Further, the “inhibition zone (IZ)” value (in experiment [7]; in the experiment on Saccharomyces cerevisiae [8]; with Bacillus cereus [12]) was “inactive” throughout. In addition, the inhibition with Bacillus cereus [11] was 64%. In addition, the IC50 in [14] was 543 µM.
Take `O=C(Nc1ccccc1)Nc1ccc(S(=O)(=O)Cl)cc1`: the “inhibition zone (IZ)” value (in experiment [6]; in experiment [7]; in the experiment on Pseudomonas aeruginosa [9]; in the experiment with Bacillus cereus [12]; in the experiment with Enterococcus faecalis [13]) was “inactive” in each case. The results for the “inhibition zone (IZ)” value in the experiment on Saccharomyces cerevisiae [8], in the experiment with Staphylococcus aureus [10] and with Candida albicans [15] were 15 mm, 6 mm and 8 mm, respectively. Also, the inhibition in [16] was 100%; in experiment [17], 39.3%. For the same compound, the IC50 on Urease is 388 µM.
`OC(Cn1cncn1)(Cn1cncn1)c1ccc(F)cc1F` [FLUCONAZOLE]: the zone of inhibition at 5 µg/disc in the experiment with Saccharomyces cerevisiae [18] is over 25 mm; with Candida albicans [19] it was 25 mm.
